Experiments:
Acinetobacter baumannii [1] = experiment: Potentiation of colistin-induced antimicrobial activity against colistin-resistant Acinetobacter baumannii 4106 assessed as fold reduction in colistin MIC at 60 uM after 18 hrs by broth microdilution assay; format: functional
How it was run: (§1)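 Checkerboard-style resensitization following adapted CLSI broth microdilution. Bacteria were grown 4–6 h in CAMHB and subcultured to 5×10^5 CFU/mL. Adjuvant was added from DMSO stock and held constant while colistin was serially diluted in the dosed subculture. Plates were incubated stationary at 37°C for 18 h, then MICs were read. Fold reduction was taken relative to the colistin MIC without adjuvant.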

Klebsiella pneumoniae [2] = experiment: Potentiation of colistin-induced antimicrobial activity against colistin-resistant Klebsiella pneumoniae B9 assessed as fold reduction in colistin MIC at 60 uM after 18 hrs by broth microdilution assay; format: functional; how it was run: as §1
Acinetobacter baumannii [3] = experiment: Potentiation of colistin-induced antimicrobial activity against colistin-resistant Acinetobacter baumannii ATCC 17978 expressing mcr1 gene assessed as fold reduction in colistin MIC at 60 uM after 18 hrs by broth microdilution assay; format: functional; how it was run: as §1
Escherichia coli [4] = experiment: Potentiation of colistin-induced antimicrobial activity against colistin-resistant Escherichia coli ATCC 25922 expressing mcr1 gene assessed as fold reduction in colistin MIC at 60 uM after 18 hrs by broth microdilution assay; format: functional; how it was run: as §1
Acinetobacter baumannii [5] = experiment: Toxicity in Acinetobacter baumannii 4106 after 18 hrs by broth microdilution assay; format: organism-based; details: in vitro
How it was run: (§2)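 Single-agent MIC per CLSI broth microdilution. Cells from a 4–6 h culture in cation-adjusted Mueller-Hinton broth adjusted to 5 ×10^5 CFU/mL. Compound (DMSO stock) added to 200 μM top concentration and twofold serially diluted six times, with an untreated control row. Plates sealed and incubated stationary at 37°C for 18 h before MIC read.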

Escherichia coli [6] = experiment: Toxicity in Escherichia coli ATCC 25922 after 18 hrs by broth microdilution assay; format: organism-based; details: in vitro; how it was run: as §2
Acinetobacter baumannii [7] = experiment: Potentiation of colistin-induced antimicrobial activity against colistin-resistant Acinetobacter baumannii isolate 3942 assessed as fold reduction in colistin MIC at 60 uM after 18 hrs by broth microdilution assay; format: functional; how it was run: as §1
Acinetobacter baumannii [8] = experiment: Potentiation of colistin-induced antimicrobial activity against colistin-sensitive Acinetobacter baumannii 5075 assessed as fold reduction in colistin MIC at 60 uM after 18 hrs by broth microdilution assay; format: functional
How it was run: (§3)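 Bacteria grown 4–6 h in cation-adjusted Mueller-Hinton broth and diluted to 5 ×10^5 CFU/mL. Adjuvant from DMSO stock held at fixed 60 μM while colistin is twofold serially diluted in the same adjuvant-dosed broth. Plates sealed and kept stationary at 37°C for 18 h. Colistin MIC read and fold reduction taken relative to colistin alone.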

Acinetobacter baumannii [9] = experiment: Potentiation of colistin-induced antimicrobial activity against Acinetobacter baumannii ATCC 17978 assessed as fold reduction in colistin MIC at 60 uM after 18 hrs by broth microdilution assay; format: functional; how it was run: as §3
Acinetobacter baumannii [10] = experiment: Potentiation of colistin-induced antimicrobial activity against colistin-resistant Acinetobacter baumannii isolate 3942 assessed as fold reduction in colistin MIC at 50 uM after 18 hrs by broth microdilution assay; format: functional
How it was run: (§4)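 CLSI-adapted broth microdilution. Bacteria were grown 4–6 h in cation-adjusted Mueller-Hinton broth and subcultured to 5 ×10^5 CFU/mL. The subculture was dosed with adjuvant from DMSO stock at a constant final concentration, then colistin was added and serially diluted across wells. Plates were incubated stationary at 37°C for 18 h and the MIC recorded. Fold reduction is relative to the colistin MIC without adjuvant.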

Acinetobacter baumannii [11] = experiment: Potentiation of colistin-induced antimicrobial activity against colistin-resistant Acinetobacter baumannii isolate 3942 assessed as fold reduction in colistin MIC at 5 uM after 18 hrs by broth microdilution assay; format: functional; how it was run: as §4
Klebsiella pneumoniae [12] = experiment: Potentiation of colistin-induced antimicrobial activity against colistin-resistant Klebsiella pneumoniae isolate C3 assessed as fold reduction in colistin MIC at 50 uM after 18 hrs by broth microdilution assay; format: functional; how it was run: as §4
Klebsiella pneumoniae [13] = experiment: Potentiation of colistin-induced antimicrobial activity against colistin-resistant Klebsiella pneumoniae isolate C3 assessed as fold reduction in colistin MIC at 40 uM after 18 hrs by broth microdilution assay; format: functional; how it was run: as §4
Acinetobacter baumannii [14] = experiment: Potentiation of colistin-induced antimicrobial activity against colistin-resistant Acinetobacter baumannii isolate 3942 after 18 hrs by broth microdilution assay; format: functional, organism-based
How it was run: (§5)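 Colistin MIC was determined by adapted CLSI broth microdilution in CAMHB (5×10^5 CFU/mL inoculum), with adjuvant held at fixed levels of 5, 10, 15, 20, 30, 40, 50 or 60 μM. Adjuvant was dosed from DMSO stock while colistin was serially diluted. Plates were incubated stationary at 37°C for 18 h. Fold reduction was taken versus colistin alone.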

Klebsiella pneumoniae [15] = experiment: Potentiation of colistin-induced antimicrobial activity against colistin-resistant Klebsiella pneumoniae isolate C3 after 18 hrs by broth microdilution assay; format: functional, organism-based; how it was run: as §5
Klebsiella pneumoniae [16] = experiment: Potentiation of colistin-induced antimicrobial activity against colistin-resistant Klebsiella pneumoniae isolate C3 assessed as fold reduction in colistin MIC at 60 uM incubated for 2 to 24 hrs under shaking condition in presence of 0.001% triton X-100 by broth microdilution assay; format: functional
Acinetobacter baumannii [17] = experiment: Induction of membrane permeabilization in colistin-resistant Acinetobacter baumannii isolate 3942 at 60 uM measured after 1 hr by SYTO-9/propidium iodide staining based fluorescence assay relative to control; format: functional
How it was run: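 Cells were grown overnight in CAMHB at 37°C, diluted 1:10 and grown 4 h more to an OD600 of ~0.3. They were pelleted, washed with sterile water and resuspended at 1/10 volume in water containing compound. After 1 h at 37°C with shaking, cells were washed and stained with SYTO-9/propidium iodide (1:1, 3 μL/mL) for 15 min at RT. Emission was read at 530 and 645 nm (excitation 485 nm), and the green/red ratio was expressed as % of the untreated control.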

O=C(NCc1c[nH]c2ccccc12)c1cc(Br)c(Br)[nH]1
fold change (FC) (Acinetobacter baumannii [1]): 2048 | fold change (FC) (Klebsiella pneumoniae [2]): 2048 | fold change (FC) (Acinetobacter baumannii [3]): 32 | fold change (FC) (Escherichia coli [4]): 16 | MIC (Acinetobacter baumannii [5]): > 200 µM | MIC (Escherichia coli [6]): > 200 µM | fold change (FC) (Acinetobacter baumannii [7]): 2048 | fold change (FC) (Acinetobacter baumannii [8]): 4 | fold change (FC) (Acinetobacter baumannii [9]): 4 | fold change (FC) (Acinetobacter baumannii [10]): 512 | fold change (FC) (Acinetobacter baumannii [11]): 0 | fold change (FC) (Klebsiella pneumoniae [12]): 512 | fold change (FC) (Klebsiella pneumoniae [13]): 256 | Activity (Acinetobacter baumannii [14]): Dose-dependent effect | Activity (Klebsiella pneumoniae [15]): Dose-dependent effect | fold change (FC) (Klebsiella pneumoniae [16]): 2048 | fold change (FC) (Acinetobacter baumannii [17]): 1.9

Reference: ChEMBL document CHEMBL4392827, “Tryptamine derivatives disarm colistin resistance in polymyxin-resistant gram-negative bacteria” (Bioorg Med Chem, 2019)
